Bioassay records from PubChem.
Hits are enriched below; roughly 3.8% of the tested compounds scored in any of these assays.
KCNQ1 block: inhibitors of human KCNQ1 channel, primary screen, cell-based, thallium flux, high-throughput. CHO-K1 KCNQ1, FluxOR thallium flux fluorescence; active compounds read high. AID 2642, 2010. B-score at 10 µM. 310,000 tested, 1.3% active;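 active means compounds whose thallium flux B-score, printed positive for inhibition, exceeds three library SD while starting fluorescence stays within three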;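 further: channel opened by potassium depolarization with thallium stimulus after 20 min compound exposure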
KCNQ1 act: potentiators or activators of KCNQ1 channel, primary screen, cell-based, thallium flux, high-throughput; Potassium voltage-gated channel subfamily KQT member 1 (Homo sapiens), P51787; CHO-K1 KCNQ1, thallium flux FluxOR fluorescence; active compounds read high; B-score at 10 µM; 310,000 tested, 0.35% active; AID 2648, 2010;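 active means fluorescence ratio B-score, a plate-corrected score, at least three library SD, with initial intensity B-score within 5 SD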
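System: CHO-K1 cells stably expressing KCNQ1 / Medium: assay buffer for compound exposure, DMSO matched across wells / Reagent: thallium- and potassium-containing depolarizing buffer / Compound: one concentration, matched DMSO / Incubation: 20 min compound pretreatment at room temperature / Measured by: kinetic FluxOR fluorescence, 10 s baseline plus 110 s post-stimulus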
hERG protect: hERG rescue from dofetilide block, primary screen, cell-based, CHO-hERG, FluxOR thallium flux, dofetilide IC70. dofetilide IC70 present. activation (rescue from dofetilide block), less the hit threshold, % at 10 µM. 310,000 tested, 0.51% active. AID 1511, 2009;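 active means activation above the mean of controls blocked by dofetilide plus 5 SD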;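 further: thallium influx through hERG after potassium depolarization seen as dye fluorescence rise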
KCNK3 block: human KCNK3 channel inhibitors, primary screen, CHO cells, FluxOR thallium flux, B-score | Potassium channel subfamily K member 3 (Homo sapiens), O14649 | FluxOR fluorescence; active compounds read low | B-score at 10 µM | 340,000 tested, 0.84% active | AID 602410, 2012;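 active means B-score under library mean minus 4 SD, starting fluorescence ratio at most library mean plus 5 SD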;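 further: more negative B-score means stronger inhibition of thallium flux through KCNK3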
Kir21 inh: inhibitors of mouse Kir2.1 inward-rectifier potassium channel; Inward rectifier potassium channel 2 (Mus musculus), P35561; HEK293-Kir2.1, FluxOR thallium flux fluorescence; active compounds read low; AID 1672, 2009; 310,000 tested, 0.85% active; B-score at 10 µM;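 active means fluorescence ratio B-score at or below minus 3 SD of library scores, with starting-brightness B-score within 2 SD, cut at about -4.2 in these data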;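 further: channel flux triggered by added potassium and thallium sulfate stimulus; B-score of peak minus minimum fluorescence over baseline after thallium stimulus; more negative B-score means stronger Kir2.1 block with less thallium influx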
KCNK9 block: KCNK9 potassium channel inhibitors, primary screen, HEK293 cells, thallium flux; FluxOR thallium flux fluorescence; active compounds read low; Potassium channel subfamily K member 9 (Homo sapiens), Q9NPC2; B-score at 10 µM; 310,000 tested, 1.2% active;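 active means ratio B-score over 3 SD below the library mean, with starting fluorescence within 5 SD of its mean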;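 further: negative B-score means less thallium flux so channel inhibition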
Target sequence (Q9NPC2 whole entry, looked up): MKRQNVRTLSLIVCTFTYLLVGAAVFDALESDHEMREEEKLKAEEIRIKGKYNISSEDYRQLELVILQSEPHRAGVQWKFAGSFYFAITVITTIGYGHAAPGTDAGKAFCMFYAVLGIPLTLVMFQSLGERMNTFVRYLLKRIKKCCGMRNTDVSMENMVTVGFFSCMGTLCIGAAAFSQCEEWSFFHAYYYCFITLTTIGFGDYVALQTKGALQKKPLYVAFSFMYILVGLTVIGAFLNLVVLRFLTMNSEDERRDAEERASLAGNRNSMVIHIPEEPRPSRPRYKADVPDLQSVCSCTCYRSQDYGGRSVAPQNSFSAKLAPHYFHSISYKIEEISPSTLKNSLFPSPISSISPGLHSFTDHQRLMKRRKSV
* hit, by the source's call; i = inactive; / = no result shown.

SMILES	KCNQ1 block	KCNQ1 act	hERG protect	KCNK3 block	Kir21 inh	KCNK9 block
CCN(CC)S(=O)(=O)c1cccc(NC(=O)CCNC(=O)NC23CC4CC(CC(C4)C2)C3)c1	8*	i	-12.6	i	0.79	i
CCC(C)c1ccccc1OCCCNC1CCCC1 (stereo not drawn)	i	i	-8.2	i	-5.94*	i
COC(=O)c1ccc(COC(=O)c2ccc(C)c(S(=O)(=O)N3CCCCC3)c2)cc1	/	/	/	-9.17*	/	/
CCCCNC(=O)C1CCN(Cc2ccc(OCc3ccccc3)c(OC)c2)CC1	i	i	-4.3	i	-0.39	i
CCC1Oc2ccccc2N(CC(=O)NC2CCCCC2C)C1=O (stereo not drawn)	i	i	-8.2	i	-0.42	i
NS(=O)(=O)c1ccc(CNC(=O)c2cc(S(=O)(=O)N3CCOCC3)c(Cl)cc2Cl)cc1	/	/	/	i	/	/
O=C(O)c1cc(-c2cccc([N+](=O)[O-])c2)n[nH]1	i	i	49.4*	i	-1.91	i
OC[C@@H](O)C1OC2NC(=S)OC2C1O (stereo partly drawn)	i	i	7.7*	i	-1.36	i
CNC(=O)c1c(NC(=O)C2=COCCO2)sc2c1CCN(C(=O)OC)C2	i	i	-10.8	i	1.51	i
CCN(CC)CCN(Cc1cc2cccc(C)c2[nH]c1=O)C(=S)Nc1ccccc1	i	i	-10.6	i	-0.52	i
CCOC(=O)CSc1ccc(S(=O)(=O)N(CC)CC)cc1[N+](=O)[O-]	i	i	-1.1	i	0.5	-6.8*
O=C(COC(=O)c1ccc(OC(F)F)cc1)NCc1cccs1	/	/	/	i	/	/
COc1ccc2cc(C(=O)N/N=C/c3sc4ccccc4c3O)ccc2c1	9*	i	-13.6	i	-7.21	i
Cc1c(Cl)c([N+](=O)[O-])nn1CC(=O)NCc1cccs1	i	i	4.8*	i	1.42	i
Cc1ccc(S(=O)(=O)Nc2cc(C)c(O)cc2C)cc1	i	i	-7.1	i	-4.93*	i
Cc1ccc(CNc2nc3ccccc3n2C)cc1	i	i	-3.8	i	-6.39*	i
CCN(Cc1ccccc1)C1CCN(Cc2ccc(SC)cc2)CC1	i	i	-8.8	i	-4.64*	i
CCc1nnc(NC(=O)c2cc(S(=O)(=O)N3CCN(c4ccccc4)CC3)ccc2Cl)s1	i	i	-0.8	i	-0.36	i
O=C(N/N=C\c1cn(-c2ccccc2)nc1-c1ccccc1)c1ccc(Br)o1	13*	i	-8.8	i	1.85	-7.13*
Cc1ccccc1NC(=S)NCC1CCN(C(C)c2ccccc2)C1 (stereo not drawn)	i	i	-13.0	i	-1.46	i
Cc1ccc(C(=O)NCC(=O)OCC(=O)Nc2ccccc2C#N)s1	i	i	-16.0	i	-0.59	i
COc1ccc(C2C(C(C)=O)=C(C)N=c3s/c(=C\c4cc(C)n(C)c4C)c(=O)n32)c(OC)c1 (stereo not drawn)	9*	i	-25.0	i	-3.2	i
O=C(CN1CCC(NC(=O)c2ccco2)CC1)Nc1ccccc1[N+](=O)[O-]	i	i	-19.3	/	0.68	i
Cc1ccc(CNC(=O)C2(S(=O)(=O)c3ccccc3)CC=CC2)cc1	i	i	-3.6	i	-1.66	i
COc1ccc(NC(=O)/C(C#N)=C/c2ccc(Sc3nncn3C)c([N+](=O)[O-])c2)cc1	i	i	-18.5	i	1.83	i
SMILES	KCNQ1 block	KCNQ1 act	hERG protect	KCNK3 block	Kir21 inh	KCNK9 block
CCN(CC)C(=O)CN1C(=O)C2CC=C(Cl)CC2C1=O (stereo not drawn)	i	i	5.8*	i	1.2	i
O=C1/C(=N\S(=O)(=O)c2cccs2)C([n+]2cccc(Cc3ccccc3)c2)=C([O-])c2ccccc21	i	i	-8.1	i	-0.68	-6.59*
CC1(C)NC(=O)N(CC(O)CN(c2ccccc2)S(=O)(=O)c2ccccc2[N+](=O)[O-])C1=O (stereo not drawn)	i	i	0.4	i	-0.56	i
Cc1cccc(C(=O)NCC(=O)Nc2ccncc2)c1	i	i	-3.9	i	-0.19	i
CN(CC(=O)NCc1ccccc1Cl)S(=O)(=O)c1ccc2c(c1)n(C)c(=O)c(=O)n2C	i	i	-8.1	i	1.4	i
COc1cccc(CN2CCCC(C(=O)c3ccc4c(c3)OCO4)C2)c1OC (stereo not drawn)	i	i	-6.1	i	-0.12	i
CCCCCCCCn1ccc(=N)cc1	i	i	-14.5	i	-0.52	i
COc1ccc2ccccc2c1C1CC(=O)N2CN(Cc3ccco3)CSC2=C1C#N (stereo not drawn)	7*	i	-5.8	i	0.08	i
COc1ccc(-c2cc(C(=O)N3CCN(S(=O)(=O)c4ccc(C)cc4)CC3)[nH]n2)cc1	i	i	-9.5	i	-0.57	i
CC(=O)c1ccc(N2CCN(S(=O)(=O)c3csc(C(N)=O)c3)CC2)cc1	i	i	-4.6	i	-0.03	i
CN(C)CCNC(=O)c1ccc2c(c1)N(Cc1ccc(F)cc1)CCS2	i	i	-7.5	i	-2.63	i
Cc1ccc(S(=O)(=O)CCC(=O)OC2CC(C)OC2=O)cc1 (stereo not drawn)	/	/	/	i	/	/
Clc1cccc(Cl)c1CSc1nnc([C@@H]2CCCN2)o1	i	i	-4.2	i	-0.24	i
CC(C)CC(C(=O)NC1CCCC1)N(Cc1ccc2c(c1)OCO2)C(=O)c1snc(C(N)=O)c1N (stereo not drawn)	6*	i	-11.4	i	-0.68	i
c1ccc(Cn2nnc3c(NCc4ccc5c(c4)OCO5)nc(C4CC4)nc32)cc1	i	i	-3.3	i	2.18	i
Cc1ccc(C(C)C)cc1NC(=O)Nc1ccc([N+](=O)[O-])cc1	7*	i	-7.7	i	-0.02	i
Cc1ccc(NC(=S)NC(=O)c2cncc(Br)c2)cc1Cl	i	i	8.8*	i	0.57	i
CC(C)c1ccccc1NC(=O)CNCCOc1ccccc1F	6*	i	-5.6	i	-11.2	i
COc1cc(/C=C/C(=O)c2cccc([N+](=O)[O-])c2)cc(OC)c1OC	i	i	-6.8	i	-4.7*	i
